High-throughput results (PubChem BioAssay)
TRPC4 inh: inhibitors of mouse TRPC4 channel. B-score at 10 µM. HEK293 TRPC4beta/mu-opioid, DAMGO-evoked Fluo4 calcium flux; stronger effect = lower value. 0.39% of 300,000 active;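 active = B-score over 3 SD under the library average, no early fluorescence shift, positive overall ratio signal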
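Signal: kinetic Fluo4 fluorescence imaging of calcium influx. Material: stable TRPC4beta/mu-opioid receptor HEK293 cells. Probe or stimulus: DAMGO in two steps, submaximal then maximal.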
TRPC4 act: TRPC4 (mouse) channel activation | HEK293 TRPC4beta/mu-opioid, Fluo4 calcium fluorescence; stronger effect = higher value | 0.49% of 310,000 active | Q9QUQ5 | B-score at 10 µM;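 active = B-score above 5 SD of library B-scores, and initial fluorescence ratio not above library mean plus 5 SD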;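 note: positive B-score marks a calcium rise read as TRPC4 activation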
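Material: TRPC4beta and mu-opioid receptor HEK293 stable cells | Incubation: 45 min room-temperature Fluo4 loading, 110 s read | Detection: Kinetic Fluo4 calcium fluorescence | Measure: Integrated baseline-normalised fluorescence ratio, converted to per-well B score | Benchmarks: Low control buffer alone, high control maximal DAMGO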
TRPC4 PAM: allosterically enhances the mouse TRPC4 cation channel. 0.42% of 310,000 active. AID 2227. B-score at 10 µM. Q9QUQ5. HEK293 TRPC4beta/mu-opioid, DAMGO EC20, Fluo-4 Ca2+ flux; stronger effect = higher value;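 active = B-score of calcium response area above 5 SD of library B-scores, with initial fluorescence ratio within 5 SD of library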;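 note: B-score of integrated fluorescence ratio over time as area under calcium response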
TRPC6 activator: activators of mouse TRPC6 channel; Q61143; HEK293-TRPC6 membrane potential dye fluorescence; stronger effect = higher value; B-score at 10 µM; 0.13% of 310,000 active; AID 2550;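 active = B-score of the integrated fluorescence ratio above library mean plus 3 SD, and starting fluorescence ratio within library mean plus 5 SD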;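 note: higher score means more depolarization so channel activation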
TRPC6 inhibitor: blocks the mouse TRPC6 cation channel; Q61143; HEK293-TRPC6, membrane potential dye, ACh-evoked depolarization; stronger effect = lower value; B-score at 10 µM; 1.1% of 310,000 active;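 active = B-score under library mean minus 3 SD, initial fluorescence not abnormally high, positive integrated signal ratio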;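 note: B-score derived from integrated fluorescence ratio over the kinetic read; more negative B-score means stronger inhibition of depolarization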
* marks the source's active call; other numbers are inactive results; i = inactive. Rows were chosen to be rich in hits. Some 2.3% of all compounds tested hit in one or more screens of this group.

SMILES	TRPC4 inh	TRPC4 act	TRPC4 PAM	TRPC6 activator	TRPC6 inhibitor
Cc1cc(S(=O)(=O)N2CCCC(C)C2)ccc1-n1cnnn1 (configuration not stated)	i	i	i	i	i
Cc1ccc(/C=c2/sc3n(c2=O)CCCN=3)o1	i	i	i	i	i
CC1CCN(S(=O)(=O)c2ccc(C(=O)N3CCCC(C(F)(F)F)C3)cc2)CC1 (configuration not stated)	i	i	i	i	i
Cc1ccc(NS(=O)(=O)c2ccc(C(=O)N3CC(C)CC(C)C3)cc2)cc1 (configuration not stated)	i	104*	i	i	i
O=C(NCCCN1CCOCC1)C1COc2ccccc2O1 (configuration not stated)	i	i	i	i	i
C=CCOC(=O)Nc1c(C(=O)OC)[nH]c2ccc(Cl)cc12	i	i	i	i	i
COc1ccc(N=Nc2ccc(O)c3ncccc23)cc1	i	i	i	i	i
C/[N+]([O-])=C\c1cccc(OCCN2CCN(c3ncc(C(F)(F)F)cc3Cl)CC2)c1	i	i	12*	i	i
Cc1ccc(CNc2ncc(-c3ccc4c(c3)OCO4)n2C)cc1	i	i	i	i	i
NC(=O)c1ccc(N2CCN(c3ncc(C(F)(F)F)cc3Cl)CC2)cc1	i	i	17*	i	i
CCNc1nc(NC(C)(C)C)nc(N2CCCC2)n1	-8*	i	i	i	i
CCOc1cc(CNCCCN2CCOCC2)cc(Br)c1OCc1ccccc1Cl	-7*	i	i	i	i
COc1ccc(/C=N/Nc2cc(C)nc(-n3nc(C)cc3C)n2)cc1	i	i	19*	i	i
COC(=O)CNC(=O)CSc1nc(N)cc(=O)[nH]1	i	i	i	i	i
CCN(CC)CCC(O)(c1ccccc1)C1CCCCC1 (configuration not stated)	i	i	i	i	i
CC(=O)c1c2c3c(cccc3n(C)c1=O)C(=O)c1ccccc1-2	i	i	i	i	i
COc1ccc(CCn2c(=N)c(C(=O)NCC3CCCO3)cc3c(=O)n4ccccc4nc32)cc1OC (configuration not stated)	i	i	i	i	i
COC(=O)CC(c1ccc(C(C)C)cc1)n1cccc1 (configuration not stated)	i	i	i	i	i
CCCCCN=C(N)N/N=C/c1c[nH]c2ccc(OC)cc12	i	66*	i	i	i
CCCCCC(=O)NNC(=S)NC(=O)c1ccccc1[N+](=O)[O-]	i	i	i	i	i
O=C(Cc1cccc2ccccc12)Nc1ccc(Br)cc1C(=O)O	-7*	i	i	i	i
O=C1NC(c2ccccc2)=C(c2nc3ccccc3s2)C(c2ccc(F)cc2)N1 (configuration not stated)	i	i	11*	i	i
COC(=O)Cn1c(CN2CCc3ccccc3C2)nc2c1c(=O)n(C)c(=O)n2C	i	i	i	i	i
O=C(C1CCN(Cc2ccc(F)cc2)CC1)N1CCN(C/C=C/c2ccccc2)CC1	i	i	i	i	i
CCOC(=O)C1(CC2CCCCO2)CCN(Cc2cc3ccccc3[nH]2)CC1 (configuration not stated)	i	273*	i	i	i
Cc1ccc([N+](=O)[O-])cc1N=Nc1c(C)[nH]n(C(N)=S)c1=O	i	i	i	i	i
CC(C)Cc1cc(CN2CCCC(CO)(Cc3cccc(Cl)c3)C2)[nH]n1 (configuration not stated)	-10*	i	i	i	i
COc1cc(C=O)ccc1OC(=O)c1ccc(C(C)C)cc1	-6*	i	i	i	i
O=c1[nH][nH]c(-c2ccccc2)c1C=Nc1ccc(Cl)cc1	i	i	84*	i	i
